We go through 13 molecules from ChEMBL document CHEMBL1137208, “2-(1-adamantyl)-4-(thio)chromenone-6-carboxylic acids: potent reversible inhibitors of human steroid sulfatase” (J Med Chem, 2004).

The target of assay [1] is T1, Steryl-sulfatase (Homo sapiens, UniProt P08842).
T1 sequence (P08842 whole entry): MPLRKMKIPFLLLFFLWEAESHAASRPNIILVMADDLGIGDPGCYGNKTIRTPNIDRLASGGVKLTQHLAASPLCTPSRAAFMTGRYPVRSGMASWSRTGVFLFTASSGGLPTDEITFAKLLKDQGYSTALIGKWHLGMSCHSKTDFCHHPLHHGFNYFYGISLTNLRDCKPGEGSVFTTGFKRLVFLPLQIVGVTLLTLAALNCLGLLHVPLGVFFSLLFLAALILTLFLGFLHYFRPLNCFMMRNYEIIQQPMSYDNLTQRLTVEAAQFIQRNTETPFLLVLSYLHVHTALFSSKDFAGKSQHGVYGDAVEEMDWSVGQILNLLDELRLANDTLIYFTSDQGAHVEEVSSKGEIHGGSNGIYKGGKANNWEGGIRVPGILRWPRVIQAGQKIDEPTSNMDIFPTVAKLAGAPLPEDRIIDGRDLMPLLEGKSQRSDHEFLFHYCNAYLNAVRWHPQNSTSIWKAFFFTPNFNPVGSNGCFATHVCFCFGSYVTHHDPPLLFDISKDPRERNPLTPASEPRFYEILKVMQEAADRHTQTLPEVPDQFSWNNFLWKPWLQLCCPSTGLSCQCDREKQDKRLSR
Put plainly: Inhibitory activity against human steroid sulfatase. The procedure, abridged:
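Highly purified human STS from stably transfected recombinant CHO cells (purity >95%). Substrate 0.5 mM 4-methylumbelliferyl sulfate, pH 7.5, 37 °C. 4-Methylumbelliferone formed was read by fluorescence after alkalization. Inhibitors were added at graded concentrations from ethanol stocks (final ethanol ≤2%). Ki came from turnover at several substrate and inhibitor levels, using a Hanes plot and a Km/Vmax vs I replot.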

In assay [2] the target is T1, Steryl-sulfatase. Put plainly: Inhibitory activity against human steroid sulfatase over-expressed in CHO cells. It is filed as functional, cell-based. The procedure, abridged: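 Live CHO cells stably expressing human STS, 30 000/well, adhered overnight in phenol red-free RPMI 1640 with 10% FCS. Cells were treated with graded inhibitor for 24 h. Medium was then replaced with the same concentrations plus 0.5 mM 4-MUS for 4 h at 37 °C. Supernatant was stopped at pH 10.4 and read at ex 355/em 460 nm. Signal was normalized to sulforhodamine B protein. Triplicates; IC50 is 50% inhibition.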

For the molecule `NS(=O)(=O)Oc1ccc2oc(C34CC5CC(CC(C5)C3)C4)cc(=O)c2c1`, affinity at Steryl-sulfatase [1] was put at a Ki of 0.19 µM. Moreover, on Steryl-sulfatase [2], the IC50 (as a rule, the concentration needed to halve the response being measured) came to 0.026 µM.

As for `NC(=O)c1ccc2oc(C34CC5CC(CC(C5)C3)C4)cc(=O)c2c1`, the Ki (usually a dissociation constant, usually derived from enzyme kinetics or from competition with a known ligand) at Steryl-sulfatase [1] is more than 50 µM. Also, the IC50 against Steryl-sulfatase [2] is more than 30 µM.

`O=C(O)c1ccc2oc(C34CC5CC(CC(C5)C3)C4)cc(=O)c2c1`: at Steryl-sulfatase [1], the Ki came to 0.5 µM. Also, at Steryl-sulfatase [2], the midpoint of inhibition, the IC50, lay at 9.4 µM.

On Steryl-sulfatase [1], `COC(=O)c1ccc2oc(C34CC5CC(CC(C5)C3)C4)cc(=O)c2c1` registered a Ki of more than 50 µM. Also, at Steryl-sulfatase [2], the IC50 was more than 30 µM.

On Steryl-sulfatase [1], `O=C(O)c1ccc2sc(C34CC5CC(CC(C5)C3)C4)cc(=O)c2c1` yielded an inhibitory constant (Ki) of 0.53 µM. The same molecule returned an IC50 at Steryl-sulfatase [2] of 0.18 µM.

For `O=C(CO)c1ccc2oc(C34CC5CC(CC(C5)C3)C4)cc(=O)c2c1`, the Ki on Steryl-sulfatase [1] turned out to be 3.2 µM. The IC50 on Steryl-sulfatase [2] is more than 30 µM.

At Steryl-sulfatase [1], `O=C(O)C(=O)c1ccc2oc(C34CC5CC(CC(C5)C3)C4)cc(=O)c2c1` yielded a Ki of 2.2 µM. At Steryl-sulfatase [2], this molecule displayed an IC50 of 12.3 µM.

On Steryl-sulfatase [1], `O=Cc1ccc2oc(C34CC5CC(CC(C5)C3)C4)cc(=O)c2c1` gave a Ki of more than 20 µM. Further, the IC50 on Steryl-sulfatase [2] is more than 30 µM.

As for `NS(=O)(=O)Oc1ccc2sc(C34CC5CC(CC(C5)C3)C4)cc(=O)c2c1`, the affinity on Steryl-sulfatase [1], expressed as Ki, was 0.21 µM. The molecule further showed an IC50 against Steryl-sulfatase [2] of 0.024 µM.

At Steryl-sulfatase [1], `N#Cc1ccc2sc(C34CC5CC(CC(C5)C3)C4)cc(=O)c2c1` came in with a Ki of more than 50 µM. The same molecule showed an IC50 on Steryl-sulfatase [2] of more than 30 µM.

Regarding `O=C(O)Cc1ccc2oc(C34CC5CC(CC(C5)C3)C4)cc(=O)c2c1`, the Ki at Steryl-sulfatase [1] was more than 50 µM. The molecule further came in with an IC50 at Steryl-sulfatase [2] of more than 30 µM.

Take `O=c1cc(C23CC4CC(CC(C4)C2)C3)oc2ccc(CO)cc12`: the Ki at Steryl-sulfatase [1] stood at 32 µM. Further, the IC50 against Steryl-sulfatase [2] was approximately 30 µM.

In turn, `C[C@]12CC[C@@H]3c4ccc(OS(N)(=O)=O)cc4CC[C@H]3[C@@H]1CCC2=O` [EMATE] had an IC50 at Steryl-sulfatase [2] of 0.02 µM.
